Laboratory results taken from ChEMBL document CHEMBL3272177, “Hypolipidemic alkoxybenzoic acids” (1976).

Columns and labels:
Parameters in all cases: scale not given: the % may be the effect or the level left
Rattus norvegicus [1] = species: Rattus norvegicus; assay: Reduction in sterol level in CFE rat […] in serum at 0.05% of diet treated through diet for 6 days relative to control; format: functional
How it was run: (§1)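 Compound dissolved in methanol-chloroform (1:3 v/v), mixed into ground rat chow at 0.1, 0.05 or 0.025% (w/w), and solvent evaporated; controls received solvent-treated chow. Rats fed ad libitum with water for 6 days, then killed fed and bled. Serum sterols and triglycerides measured by autoanalyzer. Values given as percent of control, mean ± SE; significance by Student's t test.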

Rattus norvegicus [2] = species: Rattus norvegicus; assay: Reduction in sterol level in CFE rat […] in serum at 0.1% of diet treated through diet for 6 days relative to control; format: functional; how it was run: as §1
Rattus norvegicus [3] = species: Rattus norvegicus; assay: Reduction in triglyceride level in CFE rat […] at 0.025% of diet treated through diet for 6 days relative to control; format: functional, Serum; how it was run: as §1
Rattus norvegicus [4] = species: Rattus norvegicus; assay: Reduction in triglyceride level in CFE rat […] in serum at 0.1% of diet treated through diet for 6 days relative to control; format: functional; how it was run: as §1
Rattus norvegicus [5] = species: Rattus norvegicus; assay: Reduction in triglyceride level in CFE rat […] in serum at 0.05% of diet treated through diet for 6 days relative to control; format: functional; how it was run: as §1
Rattus norvegicus [6] = species: Rattus norvegicus; assay: Reduction in sterol level in CFE rat […] at 0.025% of diet treated through diet for 6 days relative to control; format: functional, Serum; how it was run: as §1

| Structure (SMILES) | Activity (Rattus norvegicus [1]) [%] | Activity (Rattus norvegicus [2]) [%] | Activity (Rattus norvegicus [3]) [%] | Activity (Rattus norvegicus [4]) [%] | Activity (Rattus norvegicus [5]) [%] | Activity (Rattus norvegicus [6]) [%] |
| --- | --- | --- | --- | --- | --- | --- |
| CCCCCCCCCCCC(CCOc1ccc(C(=O)O)cc1)N=[N+]=[N-] (configuration not stated) | 89 | 76 | 98 | 55 | 60 | 105 |
| CC(C)CCCC(C)CCCC(C)CCOc1ccc(C(=O)O)cc1 (configuration not stated) | 73 | 87 | 72 | 26 | 72 | 81 |
| O=C(O)c1ccc(OC2CCCCCCCCCCC2)cc1 | 94 | 86 | 97 | 87 | 81 | 87 |
| CCCCCCCCCCCC(CCOc1ccc(C(=O)O)cc1)SCc1ccccc1 (configuration not stated) | 100 | 92 | 92 | 69 | 79 | 109 |
| CCCCCCCCCCCC(CCOc1ccc(C(=O)O)cc1)SCC (configuration not stated) | 93 | 83 | 68 | 44 | 74 | 95 |
| CCCCCCCCCCCCCCCCOc1ccc(C(=O)O)cc1[N+](=O)[O-] | 101 | 103 | 93 | 122 | 120 | 95 |
| CCCCCCCCCCCCCCCCOc1c(Cl)cc(C(=O)O)cc1Cl | 105 | 103 | 100 | 103 | 89 | 98 |
| CCCCCCCCCCCCCCCCOc1c(I)cc(C(=O)O)cc1I | 85 | 93 | 96 | 105 | 86 | 94 |
| CCCCCCCCCCCCCCCCOc1c(C)cc(C(=O)O)cc1C | 89 | 97 | 68 | 82 | 79 | 78 |
| CCCCCCCCCCCC(O)CCOc1ccc(C(=O)O)cc1 (configuration not stated) | 112 | 116 | 69 | 53 | 60 | 105 |
| CCCCCCCCCCCC(Cl)CCOc1ccc(C(=O)O)cc1 (configuration not stated) | 69 | 60 | 59 | 47 | 53 | 72 |
| CCCCCCCCCCCC(S)CCOc1ccc(C(=O)O)cc1 (configuration not stated) | 89 | 83 | 76 | 47 | 53 | 94 |
| O=C(O)c1ccc(OCCCCCCCCCCCO)cc1 | 106 | 113 | 83 | 81 | 93 | 91 |
| COCCCCCCCCCCCOc1ccc(C(=O)O)cc1 | 90 | 97 | 80 | 64 | 53 | 79 |
| CCOCCCCCCCCCCCOc1ccc(C(=O)O)cc1 | 109 | 95 | 66 | 63 | 73 | 103 |
| CCCCOCCCCCCCCCCCOc1ccc(C(=O)O)cc1 | 81 | 97 | 74 | 55 | 67 | 75 |
| O=C(O)c1ccc(OCCCCCCCCCCCS)cc1 | 74 | 80 | 61 | 44 | 47 | 44 |
| O=C(O)c1ccc(OCCCCCCCCCCCCS)cc1 | 81 | 79 | 61 | 26 | 46 | 88 |
| O=C(O)c1ccc(OCCCCCCCCCCCCCCCS)cc1 | 81 | 82 | 56 | 40 | 42 | 100 |
| O=C(O)c1ccc(OCCCCCCCCCCCCCCCCS)cc1 | 82 | 83 | 51 | 37 | 35 | 82 |
| CCSCCCCCCCCCCCOc1ccc(C(=O)O)cc1 | 70 | 76 | 60 | 48 | 56 | 74 |

| Structure (SMILES) | Activity (Rattus norvegicus [1]) [%] | Activity (Rattus norvegicus [2]) [%] | Activity (Rattus norvegicus [3]) [%] | Activity (Rattus norvegicus [4]) [%] | Activity (Rattus norvegicus [5]) [%] | Activity (Rattus norvegicus [6]) [%] |
| --- | --- | --- | --- | --- | --- | --- |
| CCSCCCCCCCCCCCCCCCCOc1ccc(C(=O)O)cc1 | 88 | 90 | 59 | 45 | 48 | 89 |
| CCCSCCCCCCCCCCCOc1ccc(C(=O)O)cc1 | 94 | 86 | 61 | 42 | 43 | 96 |
| CCCCSCCCCCCCCCCCOc1ccc(C(=O)O)cc1 | 76 | 76 | 60 | 60 | 53 | 70 |
| O=C(O)c1ccc(OCCCCCCCCCCCSCc2ccccc2)cc1 | 75 | 77 | 71 | 41 | 55 | 88 |
| O=C(O)c1ccc(OCCCCCCCCCCCCCCCSCc2ccccc2)cc1 | 101 | 82 | 70 | 37 | 50 | 109 |
| CCCC[S+]([O-])CCCCCCCCCCCOc1ccc(C(=O)O)cc1 (configuration not stated) | 97 | 102 | 83 | 44 | 54 | 102 |
| CC[S+]([O-])CCCCCCCCCCCCCCCCOc1ccc(C(=O)O)cc1 (configuration not stated) | 81 | 94 | 87 | 55 | 80 | 89 |
| CCCCS(=O)(=O)CCCCCCCCCCCOc1ccc(C(=O)O)cc1 | 95 | 94 | 81 | 57 | 69 | 91 |
| CCS(=O)(=O)CCCCCCCCCCCCCCCCOc1ccc(C(=O)O)cc1 | 83 | 89 | 70 | 60 | 61 | 90 |
| CCCCNCCCCCCCCCCCOc1ccc(C(=O)O)cc1 | 104 | 100 | 119 | 100 | 103 | 98 |
| O=C(O)CCCCCCCCCCOc1ccc(C(=O)O)cc1 | 100 | 94 | 118 | 100 | 135 | 96 |
| CCCCNC(=O)CCCCCCCCCCOc1ccc(C(=O)O)cc1 | 96 | 88 | 93 | 85 | 87 | 99 |
| CC(C)CCCC(C)CCCC(C)CCCC(C)CCOc1ccc(C(=O)O)cc1 (configuration not stated) | 84 | 71 | 110 | 72 | 104 | 87 |
| O=C(O)c1ccc(OCC2CCCCCCCCCCC2)cc1 | 105 | 101 | 123 | 160 | 130 | 104 |
| CCCCCCCCCCCCCCC(C)Oc1ccc(C(=O)O)cc1 (configuration not stated) | 85 | 84 | 92 | 70 | 72 | 90 |
| CCCCCCCCCCCCCC(CC)Oc1ccc(C(=O)O)cc1 (configuration not stated) | 86 | 85 | 83 | 75 | 78 | 82 |
| CCCCCCCCCCCCC(CCC)Oc1ccc(C(=O)O)cc1 (configuration not stated) | 76 | 74 | 70 | 53 | 62 | 78 |
| O=C(O)c1ccc(OC2C3CC4CC(C3)CC2C4)cc1 (configuration not stated) | 92 | 96 | 79 | 88 | 82 | 88 |
| CCCCCCCCCCCC(C)(C)Oc1ccc(C(=O)O)cc1 | 88 | 83 | 74 | 63 | 80 | 90 |
| CCCCCCCCCCCCC(C)(C)Oc1ccc(C(=O)O)cc1 | 90 | 97 | 77 | 87 | 79 | 100 |
| CCCCCCCCCCCCCC(C)(C)Oc1ccc(C(=O)O)cc1 | 120 | 100 | 127 | 83 | 105 | 92 |
